Drawing on ChEMBL document CHEMBL1155032, “Dendronpholides A-R, cembranoid diterpenes from the chinese soft coral Dendronephthya sp” (J Nat Prod, 2008), this text covers IC50 for 12 compounds.

In brackets after ≈: the same amount, converted by molar mass. A value given as a limit tells only on which side of the number the result lay.

The assay is described as follows: Cytotoxicity against human […] cells. In kind it is functional, cell-based. Put shortly: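 In vitro assay on the human gastric cancer line BGC-823, one of a panel of human cancer lines. Viability was read out by the MTT method, following a previously published procedure.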
The term IC50 denotes the concentration that gives 50% inhibition. Read a low IC50 as greater potency in that assay. In the case of `C=C1C(=O)O[C@]2(C)CC[C@@H]1C[C@H](O)/C(C)=C/C/C=C(\C)CC[C@@H]2O`, the concentration for half-maximal inhibition (IC50) is > 10 µg/mL.
Turning to `C=C1C(=O)O[C@]2(C)CC[C@@H]1C[C@H](O)/C(C)=C/C/C=C(\C)CC[C@@H]2OC(C)=O` [DENDRONPHOLIDE A], the IC50 is > 10 µg/mL.
Turning to `C=C1C(=O)O[C@]2(C)CC[C@@H]1C[C@@H](O)/C(C)=C/C/C=C(\C)CC[C@@H]2OC(C)=O` [DENDRONPHOLIDE B], the concentration for half-maximal inhibition (IC50) is > 10 µg/mL.
`C=C(C(=O)OC)[C@@H]1CC[C@@](C)(O)[C@@H](O)CC/C(C)=C/C/C=C(\C)[C@@H](O)C1` [DENDRONPHOLIDE C] displayed an IC50 of 0.05 µg/mL (≈ 0.136 µM).
Take `C=C(C(=O)OC)[C@@H]1CC[C@@](C)(O)[C@@H]2CC[C@@](C)(O2)[C@@H](OC(C)=O)CC[C@]2(C)O[C@H]2C1` [DENDRONPHOLIDE G]: the IC50 stood at 0.02 µg/mL (≈ 0.0471 µM).
As for `C=C(C(=O)O)[C@@H]1CC[C@@](C)(O)[C@@H]2CC[C@@](C)(O2)[C@@H](OC(C)=O)CC[C@](C)(O)[C@H](O)C1` [DENDRONPHOLIDE I], the IC50 was > 10 µg/mL.
`C=C(C(=O)O)[C@@H]1CC[C@@](C)(O)[C@@H]2CC[C@@](C)(O2)[C@@H](O)CC[C@](C)(O)[C@H](OC(C)=O)C1` [DENDRONPHOLIDE J] had an IC50 of 0.2 µg/mL (≈ 0.467 µM).
As for `C=C(C(=O)O)[C@@H]1CC[C@@](C)(O)[C@@H]2CC[C@@](C)(O2)[C@@H](OC(C)=O)CC[C@](C)(OC)[C@H](O)C1` [DENDRONPHOLIDE K], the IC50 was > 10 µg/mL.
The result for `C=C(C(=O)OCC)[C@@H]1CC[C@@](C)(O)[C@@H]2CC[C@@](C)(O2)[C@@H](OC(C)=O)C/C=C(\C)[C@H](O)C1` [DENDRONPHOLIDE O] reads > 10 µg/mL.
Turning to `C=C(C(=O)OC)[C@@H]1CC[C@@](C)(O)[C@@H]2CC[C@@](C)(O2)[C@@H](OC(C)=O)C/C=C(\C)[C@H](O)C1` [DENDRONPHOLIDE P], the IC50 is > 10 µg/mL.
Take `C=C1C(=O)O[C@]2(C)CC[C@@H]1C[C@@H](OC(C)=O)[C@@]1(C)CC[C@H](O1)[C@@](C)(O)CC[C@@H]2OC(C)=O` [DENDRONPHOLIDE Q]: the IC50 was > 10 µg/mL.
For the compound `C=C(C(=O)O)[C@@H]1CC[C@@](C)(O)[C@@H](OC(C)=O)CCC(=C)[C@@H]2CC[C@@](C)(O2)[C@H](O)C1` [DENDRONPHOLIDE R], the IC50 is > 10 µg/mL.
